ChEMBL document CHEMBL3797090, “One-pot synthesis of 1,4-dihydroxy-2-((E)-1-hydroxy-4-phenylbut-3-enyl)anthracene-9,10-diones as novel shikonin analogs and evaluation of their antiproliferative activities” (Bioorg Med Chem Lett, 2016)

How the values were obtained:
[1] = Cytotoxicity against human MCF10 cells assessed as cell viability at 33.3 uM after 72 hrs by cell titer glo assay; format: cell-based; details: read-out: Activity
Method in brief: (§1)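 The highest concentration tested was 33.3 μM, in a series running down to 0.0152 μM. Results came from three independent experiments.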

[2] = system: MCF7; assay: Cytotoxicity against human MCF7 cells assessed as reduction in cell growth after 72 hrs by cell titer glo assay; format: functional, cell-based; details: MCF7, 72 h
Method in brief: (§2)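 IC50, the concentration giving 50% inhibition of cell growth, was read from plots of inhibition against concentration. Values were calculated from three independent experiments.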

[3] = Cytotoxicity against human MIAPaCa2 cells assessed as reduction in cell growth after 72 hrs by cell titer glo assay; format: functional, cell-based; details: MIA PaCa-2, 72 h
[4] = system: MDA-MB-231; assay: Cytotoxicity against human MDA-MB-231 cells assessed as reduction in cell growth after 72 hrs by cell titer glo assay; format: functional, cell-based; details: MDA-MB-231, 72 h; method in brief: as §2
[5] = system: HeLa; assay: Cytotoxicity against human HeLa cells assessed as reduction in cell growth after 72 hrs by cell titer glo assay; format: functional, cell-based
[6] = system: MDA-MB-231; assay: Cytotoxicity against human MDA-MB-231 cells assessed as cell viability at 33.3 uM after 72 hrs by cell titer glo assay; format: functional; details: MDA-MB-231, 72 h, read-out: Activity; method in brief: as §1
[7] = Cytotoxicity against human MIAPaCa2 cells assessed as cell viability at 33.3 uM after 72 hrs by cell titer glo assay; format: functional; details: MIA PaCa-2, 72 h, read-out: Activity; method in brief: as §1
[8] = system: MCF7; assay: Cytotoxicity against human MCF7 cells assessed as cell viability at 33.3 uM after 72 hrs by cell titer glo assay; format: functional; details: MCF7, 72 h, read-out: Activity; method in brief: as §1
[9] = system: HeLa; assay: Cytotoxicity against human HeLa cells assessed as cell viability at 33.3 uM after 72 hrs by cell titer glo assay; format: functional; details: read-out: Activity; method in brief: as §1
[10] = system: MCF10; assay: Cytotoxicity against human MCF10 cells assessed as reduction in cell growth after 72 hrs by cell titer glo assay; format: cell-based; details: MCF10, 72 h
Method in brief: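 Non-tumour mammary epithelial cells exposed to an 8-point series (33.3, 11.1, 3.7, 1.23, 0.41, 0.137, 0.0457, 0.0152 μM). IC50 is the concentration giving 50% growth inhibition, read from the plot of inhibition against concentration and calculated from three independent experiments.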

Row | Structure (SMILES) | viability at 72 h, 33.3 µM [1] [%] | IC50 [2] [µM] | IC50 [3] [µM] | IC50 [4] [µM] | IC50 [5] [µM] | viability at 33.3 µM [6] [%] | viability at 33.3 µM [7] [%] | viability at 33.3 µM [8] [%] | viability at 33.3 µM [9] [%] | IC50 [10] [nM]
1 | O=C1c2ccccc2C(=O)c2c(O)c(C(O)C/C=C/c3cccc(F)c3)cc(O)c21 (stereo unspecified) | > 50 | 32.1 | 26.3 | 26.5 | 25.2 |  |  |  |  | 
2 | COc1ccccc1/C=C/CC(O)c1cc(O)c2c(c1O)C(=O)c1ccccc1C2=O (stereo unspecified) | > 50 |  |  |  | 29 | > 50 | > 50 | > 50 |  | 
3 | O=C1c2ccccc2C(=O)c2c(O)c(C(O)C/C=C/c3ccc(Cl)cc3)cc(O)c21 (stereo unspecified) | > 50 | 32.3 | 27.4 | 28.5 | 27.4 |  |  |  |  | 
4 | O=C1c2ccccc2C(=O)c2c(O)c(C(O)C/C=C/c3ccccc3Cl)cc(O)c21 (stereo unspecified) | > 50 | 31.5 |  |  | 27.2 |  | > 50 |  |  | 
5 | O=C1c2ccccc2C(=O)c2c(O)c(C(O)C/C=C/c3ccc(Br)cc3)cc(O)c21 (stereo unspecified) | > 50 |  |  |  |  | > 50 | > 50 | > 50 | > 50 | 
6 | O=C1c2ccccc2C(=O)c2c(O)c(C(O)C/C=C/c3cccc(Cl)c3)cc(O)c21 (stereo unspecified) | > 50 | 32.2 | 26.4 | 31.2 | 25.8 |  |  |  |  | 
7 | Cc1ccc(/C=C/CC(O)c2cc(O)c3c(c2O)C(=O)c2ccccc2C3=O)cc1 (stereo unspecified) | > 50 |  |  |  | 29 | > 50 | > 50 | > 50 |  | 
8 | Cc1cccc(/C=C/CC(O)c2cc(O)c3c(c2O)C(=O)c2ccccc2C3=O)c1 (stereo unspecified) | > 50 | 32.8 | 28.5 |  | 27.2 | > 50 |  |  |  | 
9 | Cc1ccccc1/C=C/CC(O)c1cc(O)c2c(c1O)C(=O)c1ccccc1C2=O (stereo unspecified) | > 50 | 32.8 | 26.1 |  | 28.3 | > 50 |  |  |  | 
10 | O=C1c2ccccc2C(=O)c2c(O)c(C(O)C/C=C/c3ccccc3)cc(O)c21 (stereo unspecified) | > 50 |  |  |  | 18.6 | > 50 | > 50 | > 50 |  | 
11 | O=C1c2ccccc2C(=O)c2c(O)c(C(O)C/C=C/c3ccccc3Br)cc(O)c21 (stereo unspecified) | > 50 | 31.1 | 27.1 | 30.7 | 25.6 |  |  |  |  | 
12 | O=C1c2ccccc2C(=O)c2c(O)c(C(O)C/C=C/c3cccc(Br)c3)cc(O)c21 (stereo unspecified) | > 50 | 31.7 | 27.6 |  | 29.1 | > 50 |  |  |  | 
13 | COc1ccc(/C=C/CC(O)c2cc(O)c3c(c2O)C(=O)c2ccccc2C3=O)cc1 (stereo unspecified) | > 50 | 32.8 | 26.3 | 26.9 | 24.1 |  |  |  |  | 
14 | O=C1c2ccccc2C(=O)c2c(O)c(C(O)C/C=C/c3ccc(F)cc3)cc(O)c21 (stereo unspecified) | > 50 | 28.5 | 23.2 | 28 | 32.9 |  |  |  |  | 
15 | O=C1c2ccccc2C(=O)c2c(O)c(C(O)C/C=C/c3ccccc3F)cc(O)c21 (stereo unspecified) | > 50 |  | 27.3 | 29.2 | 28.7 |  |  | > 50 |  | 
16 | O=C1C2=C(C(=O)c3ccccc31)C(O)C1=C(O)CC(c3ccccc3)C1=C2O (stereo unspecified) | > 50 |  | 27.7 | 28.8 | 29.2 |  |  | > 50 |  | 
17 | COc1cccc(/C=C/CC(O)c2cc(O)c3c(c2O)C(=O)c2ccccc2C3=O)c1 (stereo unspecified) | > 50 |  | 27.1 |  | 28 | > 50 |  | > 50 |  | 
18 | COc1cccc2c1C(=O)c1c(O)c3c(c(O)c1C2=O)C[C@@](O)(C(=O)CO)C[C@@H]3O[C@H]1C[C@H](N)[C@H](O)[C@H](C)O1 [DOXORUBICIN] |  |  |  | 0.16 |  |  |  |  |  | 160
19 | CC(C)=CC[C@@H](O)C1=CC(=O)c2c(O)ccc(O)c2C1=O [SHIKONIN] |  | 5.49 | 0.04 | 3.94 | 6.42 |  |  |  |  | 4560
